Data taken from ChEMBL document CHEMBL1649574, “Prevalence and characterization of heterogeneous vancomycin-intermediate Staphylococcus aureus isolates from 14 cities in China” (2009).

Legend:
Format in all cases: functional
[1] = tested on: Staphylococcus aureus; assay: Antimicrobial activity against heterogeneous vancomycin-intermediate Staphylococcus aureus assessed as growth inhibition at MIC; design: scale not given: the % may be the effect or the level left
[2] = tested on: Staphylococcus aureus; assay: Antimicrobial activity against SCCmec type III vancomycin-intermediate Staphylococcus aureus isolate bd4768 by agar dilution method
Summary of the method: (§1)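 Agar-dilution MICs were measured on a subset of 200 blood MRSA isolates from China. Agents: oxacillin, rifampin, gentamicin, levofloxacin, erythromycin, vancomycin, teicoplanin, tigecycline, ceftobiprole and linezolid. Phenotype came from the PAP-AUC ratio of each isolate to S. aureus Mu3 (VSSA <0.9; hVISA 0.9 to 1.3; VISA ≥1.3), read on BHI agar with 0 to 8.0 mg/liter vancomycin after 48 h at 35°C.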

[3] = tested on: Staphylococcus aureus; assay: Antimicrobial activity against heterogeneous vancomycin-intermediate Staphylococcus aureus assessed as susceptible isolates by agar dilution method
Summary of the method: (§2)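 MICs by agar dilution for all 200 MRSA blood isolates (oxacillin, rifampin, gentamicin, levofloxacin, erythromycin, vancomycin, teicoplanin, tigecycline, ceftobiprole, linezolid). Isolates were grouped by PAP-AUC ratio against S. aureus Mu3: below 0.9 VSSA, 0.9 to 1.3 hVISA, 1.3 or more VISA.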

[4] = tested on: Staphylococcus aureus; assay: Antimicrobial activity against vancomycin-susceptible Staphylococcus aureus assessed as growth inhibition at 16 times MIC; design: scale not given: the % may be the effect or the level left
[5] = tested on: Staphylococcus aureus; assay: Antimicrobial activity against SCCmec type II vancomycin-intermediate Staphylococcus aureus isolate 4sy32 by agar dilution method; summary of the method: as §1
[6] = tested on: Staphylococcus aureus; assay: Antimicrobial activity against heterogeneous vancomycin-intermediate Staphylococcus aureus by agar dilution method; summary of the method: as §1
[7] = tested on: Staphylococcus aureus; assay: Antimicrobial activity against heterogeneous vancomycin-intermediate Staphylococcus aureus assessed as growth inhibition at 0.125 times MIC; design: scale not given: the % may be the effect or the level left
[8] = tested on: Staphylococcus aureus; assay: Antimicrobial activity against heterogeneous vancomycin-intermediate Staphylococcus aureus assessed as growth inhibition at 0.5 times MIC; design: scale not given: the % may be the effect or the level left
[9] = tested on: Staphylococcus aureus; assay: Antimicrobial activity against SCCmec type III vancomycin-intermediate Staphylococcus aureus isolate 5zjsau3 by agar dilution method; summary of the method: as §1
[10] = tested on: Staphylococcus aureus; assay: Antimicrobial activity against SCCmec type III vancomycin-intermediate Staphylococcus aureus isolate 11b091 by agar dilution method; summary of the method: as §1
[11] = tested on: Staphylococcus aureus; assay: Antimicrobial activity against SCCmec type II vancomycin-intermediate Staphylococcus aureus isolate 6zjsau7 by agar dilution method; summary of the method: as §1
[12] = tested on: Staphylococcus aureus; assay: Antimicrobial activity against SCCmec type III vancomycin-intermediate Staphylococcus aureus isolate gz06051 by agar dilution method; summary of the method: as §1
[13] = tested on: Staphylococcus aureus; assay: Antimicrobial activity against vancomycin-susceptible Staphylococcus aureus assessed as growth inhibition at 0.5 times MIC; design: scale not given: the % may be the effect or the level left
[14] = tested on: Staphylococcus aureus; assay: Antimicrobial activity against SCCmec type III vancomycin-intermediate Staphylococcus aureus isolate b6k1642 by agar dilution method; summary of the method: as §1
[15] = tested on: Staphylococcus aureus; assay: Antimicrobial activity against SCCmec type II vancomycin-intermediate Staphylococcus aureus isolate 4sy39 by agar dilution method; summary of the method: as §1
[16] = tested on: Staphylococcus aureus; assay: Antimicrobial activity against SCCmec type III vancomycin-intermediate Staphylococcus aureus isolate b6k7974 by agar dilution method; summary of the method: as §1
[17] = tested on: Staphylococcus aureus; assay: Antimicrobial activity against heterogeneous vancomycin-intermediate Staphylococcus aureus assessed as intermediate isolates by agar dilution method; summary of the method: as §2
[18] = tested on: Staphylococcus aureus; assay: Antimicrobial activity against vancomycin-susceptible Staphylococcus aureus assessed as growth inhibition at MIC; design: scale not given: the % may be the effect or the level left
[19] = tested on: Staphylococcus aureus; assay: Antimicrobial activity against vancomycin-susceptible Staphylococcus aureus by agar dilution method; summary of the method: as §1
[20] = tested on: Staphylococcus aureus; assay: Antimicrobial activity against SCCmec type IV vancomycin-intermediate Staphylococcus aureus isolate 06b41 by agar dilution method; summary of the method: as §1
[21] = tested on: Staphylococcus aureus; assay: Antimicrobial activity against SCCmec type III vancomycin-intermediate Staphylococcus aureus isolate b3k5923 by agar dilution method; summary of the method: as §1
[22] = tested on: Staphylococcus aureus; assay: Antimicrobial activity against SCCmec type III vancomycin-intermediate Staphylococcus aureus isolate b5k3578 by agar dilution method; summary of the method: as §1
[23] = tested on: Staphylococcus aureus; assay: Antimicrobial activity against SCCmec type II vancomycin-intermediate Staphylococcus aureus isolate 07b63 by agar dilution method; summary of the method: as §1
[24] = tested on: Staphylococcus aureus; assay: Antimicrobial activity against heterogeneous vancomycin-intermediate Staphylococcus aureus assessed as growth inhibition at 4 times MIC; design: scale not given: the % may be the effect or the level left
[25] = tested on: Staphylococcus aureus; assay: Antimicrobial activity against vancomycin-susceptible Staphylococcus aureus assessed as growth inhibition at 0.25 times MIC; design: scale not given: the % may be the effect or the level left
[26] = tested on: Staphylococcus aureus; assay: Antimicrobial activity against SCCmec type III vancomycin-intermediate Staphylococcus aureus isolate b4k6307 by agar dilution method; summary of the method: as §1
[27] = tested on: Staphylococcus aureus; assay: Antimicrobial activity against SCCmec type III vancomycin-intermediate Staphylococcus aureus isolate b3k2345 by agar dilution method; summary of the method: as §1
[28] = tested on: Staphylococcus aureus; assay: Antimicrobial activity against SCCmec type III vancomycin-intermediate Staphylococcus aureus isolate sh07043 by agar dilution method; summary of the method: as §1
[29] = tested on: Staphylococcus aureus; assay: Antimicrobial activity against SCCmec type II vancomycin-intermediate Staphylococcus aureus isolate sh06024 by agar dilution method; summary of the method: as §1
[30] = tested on: Staphylococcus aureus; assay: Antimicrobial activity against heterogeneous vancomycin-intermediate Staphylococcus aureus assessed as growth inhibition at 16 times MIC; design: scale not given: the % may be the effect or the level left
[31] = tested on: Staphylococcus aureus; assay: Antimicrobial activity against heterogeneous vancomycin-susceptible Staphylococcus aureus assessed as susceptible isolates by agar dilution method; summary of the method: as §2
[32] = tested on: Staphylococcus aureus; assay: Antimicrobial activity against SCCmec type III vancomycin-intermediate Staphylococcus aureus isolate zj07028 by agar dilution method; summary of the method: as §1
[33] = tested on: Staphylococcus aureus; assay: Antimicrobial activity against SCCmec type III vancomycin-intermediate Staphylococcus aureus isolate gz07030 by agar dilution method; summary of the method: as §1
[34] = tested on: Staphylococcus aureus; assay: Antimicrobial activity against SCCmec type III vancomycin-intermediate Staphylococcus aureus isolate gz06040 by agar dilution method; summary of the method: as §1
[35] = tested on: Staphylococcus aureus; assay: Antimicrobial activity against SCCmec type III vancomycin-intermediate Staphylococcus aureus isolate xa07029 by agar dilution method; summary of the method: as §1
[36] = tested on: Staphylococcus aureus; assay: Antimicrobial activity against heterogeneous vancomycin-intermediate Staphylococcus aureus assessed as growth inhibition at 0.25 times MIC; design: scale not given: the % may be the effect or the level left
[37] = tested on: Staphylococcus aureus; assay: Antimicrobial activity against SCCmec type III vancomycin-intermediate Staphylococcus aureus isolate b2k3421 by agar dilution method; summary of the method: as §1
[38] = tested on: Staphylococcus aureus; assay: Antimicrobial activity against SCCmec type III vancomycin-intermediate Staphylococcus aureus isolate 13b16 by agar dilution method; summary of the method: as §1
[39] = tested on: Staphylococcus aureus; assay: Antimicrobial activity against vancomycin-intermediate Staphylococcus aureus by agar dilution method; summary of the method: as §1
[40] = tested on: Staphylococcus aureus; assay: Antimicrobial activity against SCCmec type II vancomycin-intermediate Staphylococcus aureus isolate b2k4781 by agar dilution method; summary of the method: as §1
[41] = tested on: Staphylococcus aureus; assay: Antimicrobial activity against SCCmec type III vancomycin-intermediate Staphylococcus aureus isolate 15b52 by agar dilution method; summary of the method: as §1
[42] = tested on: Staphylococcus aureus; assay: Antimicrobial activity against heterogeneous vancomycin-intermediate Staphylococcus aureus assessed as growth inhibition at 2 times MIC; design: scale not given: the % may be the effect or the level left
[43] = tested on: Staphylococcus aureus; assay: Antimicrobial activity against vancomycin-susceptible Staphylococcus aureus assessed as growth inhibition at 0.125 times MIC; design: scale not given: the % may be the effect or the level left
[44] = tested on: Staphylococcus aureus; assay: Antimicrobial activity against SCCmec type III vancomycin-intermediate Staphylococcus aureus isolate gs07022 by agar dilution method; summary of the method: as §1
[45] = tested on: Staphylococcus aureus; assay: Antimicrobial activity against heterogeneous vancomycin-susceptible Staphylococcus aureus assessed as intermediate isolates by agar dilution method
[46] = tested on: Staphylococcus aureus; assay: Antimicrobial activity against SCCmec type III vancomycin-intermediate Staphylococcus aureus isolate b5k3529 by agar dilution method; summary of the method: as §1
[47] = tested on: Staphylococcus aureus; assay: Antimicrobial activity against vancomycin-susceptible Staphylococcus aureus assessed as growth inhibition at 4 times MIC; design: scale not given: the % may be the effect or the level left
[48] = tested on: Staphylococcus aureus; assay: Antimicrobial activity against vancomycin-susceptible Staphylococcus aureus assessed as growth inhibition at 2 times MIC; design: scale not given: the % may be the effect or the level left
[49] = tested on: Staphylococcus aureus; assay: Antimicrobial activity against heterogeneous vancomycin-intermediate Staphylococcus aureus assessed as resistant isolates by agar dilution method
[50] = tested on: Staphylococcus aureus; assay: Antimicrobial activity against heterogeneous vancomycin-susceptible Staphylococcus aureus assessed as resistant isolates by agar dilution method

CN(C)c1cc(NC(=O)CNC(C)(C)C)c(O)c2c1C[C@H]1C[C@H]3[C@H](N(C)C)C(O)=C(C(N)=O)C(=O)[C@@]3(O)C(O)=C1C2=O [TIGECYCLINE]
92.6%: Activity [36]
0.125 µg/mL: MIC [2] | MIC [10] | MIC50 [19] | MIC [29] | MIC [33] | MIC [34] | MIC [37] | MIC [38] | MIC [40] | MIC [46]
54.3%: Activity [43]
0.25 µg/mL: MIC [5] | MIC50 [6] | MIC90 [6] | MIC [9] | MIC [11] | MIC [12] | MIC [14] | MIC [15] | MIC [16] | MIC90 [19] | MIC [20] | MIC [22] | MIC [28] | MIC [35] | MIC [39] | MIC [41] | MIC [44]
90.2%: Activity [25]
0.064 µg/mL: MIC [26] | MIC [27]
100%: Activity [1] | Activity [3] | Activity [4] | Activity [8] | Activity [13] | Activity [18] | Activity [24] | Activity [30] | Activity [31] | Activity [42] | Activity [47] | Activity [48]
0.5 µg/mL: MIC [23] | MIC [32]
0%: Activity [17] | Activity [45]
44.4%: Activity [7]
0.032 µg/mL: MIC [21]

CN[C@H](CC(C)C)C(=O)N[C@H]1C(=O)N[C@@H](CC(N)=O)C(=O)N[C@H]2C(=O)N[C@H]3C(=O)N[C@H](C(=O)N[C@H](C(=O)O)c4cc(O)cc(O)c4-c4cc3ccc4O)[C@H](O)c3ccc(c(Cl)c3)Oc3cc2cc(c3O[C@@H]2O[C@H](CO)[C@@H](O)[C@H](O)[C@H]2O[C@H]2C[C@](C)(N)[C@H](O)[C@H](C)O2)Oc2ccc(cc2Cl)[C@H]1O [VANCOMYCIN]
100%: Activity [4] | Activity [24] | Activity [30] | Activity [31] | Activity [47] | Activity [48]
1 µg/mL: MIC50 [6] | MIC50 [19] | MIC90 [19]
3.7%: Activity [8] | Activity [17]
96.3%: Activity [3] | Activity [42]
2 µg/mL: MIC90 [6]
99.4%: Activity [18]
85.2%: Activity [1]
0%: Activity [7] | Activity [25] | Activity [36] | Activity [49] | Activity [43] | Activity [45] | Activity [50]
35.8%: Activity [13]
